Published values pooled from the literature.
Protocols differ between the studies behind these lines.
Target: Receptor tyrosine-protein kinase erbB-4 (ERBB4, Homo sapiens, UniProt Q15303)

With `C[C@H]1CCN(c2nccc(-c3cnn4ncccc34)n2)C1` the remaining binding was 81% (binding; 1 µM).
With `CCC(=N\O)/C(C)=C/c1ccc(F)cc1` the remaining binding was 66% (cell-free assay; competition with immobilised ligand; 1 µM).
The remaining binding of `CN(c1nccc(-c2cnn3ncccc23)n1)C1CC1` is reported as 100% (binding; 1 µM).
`COc1cnc(Nc2cccc(S(N)(=O)=O)c2)nc1N1CCN(c2ccccc2)CC1` has a remaining binding of 86% (binding; competition with immobilised ligand; 1 µM).
For `COc1ccc2c(c1)O[C@@H](c1ccc(OC)c(OC)c1)C[C@H]2NC(=O)C1(c2ccc3c(c2)OC(F)(F)O3)CC1`, the remaining binding was 90% (cell-free assay; competition with immobilised ligand; 1 µM).
For `O=C(NCCCN1CCOCC1)c1ccc(Nc2ncc(Cl)c(-c3ccc(Cl)s3)n2)cc1`, the remaining binding was 100% (binding; competition with immobilised ligand; 1 µM).
`O=C(Nc1c[nH]nc1C(=O)NC1CCNCC1)c1cc(F)cc(F)c1` has a remaining binding of 100% (binding; competition with immobilised ligand; 1 µM).
`O=C(NCCCN1CCOCC1)c1ccc(Nc2nccc(-c3cc4ccccc4s3)n2)cc1` has a remaining binding of 86% (binding; competition with immobilised ligand; 1 µM).
The remaining binding of `CCN1CCN(Cc2ccc(C(=O)Nc3ccc(C)c(Oc4ccc5c(c4)CC(=O)N5)c3)cc2C(F)(F)F)CC1` is reported as 100% (binding; competition with immobilised ligand; 1 µM).
`C=CC(=O)N1CCC(C(=O)NCC(=O)N2CCN(c3nc(-c4cnc(N)nc4C(F)F)nc(N4CCOCC4)n3)CC2)CC1` gave a remaining binding of 100% (binding; competition with immobilised ligand; 1 µM).
`N#CC1(c2ccccn2)CCN(Cc2cc(C(=O)N3CCCC3)c(=O)n3ccccc23)CC1` gave a remaining binding of 85% (cell-free assay; competition with immobilised ligand; 1 µM).
`N#Cc1ccccc1CSc1nnc2c(n1)[nH]c1ccccc12` gave a remaining binding of 74% (binding; competition with immobilised ligand; 10 µM).
`Nc1c(C(=O)NCc2ccc(C(=O)NCCCC3CCCCC3)cc2)cnn1-c1ccccc1` gave a remaining binding of 89% (cell-free assay; competition with immobilised ligand; 0.1 µM).
For `CN(CCCC(F)(F)F)c1nccc(-c2cnn3ncccc23)n1`, the remaining binding was 72% (binding; 1 µM).
With `Nc1ncc2c(n1)-c1c([nH]c3ccc(C#CC4CC4)cc13)CCCC2` the remaining binding was 100% (binding; competition with immobilised ligand; 1 µM).
`CC1CCCN1c1nccc(-c2cnn3ncccc23)n1` (stereo not shown) gave a remaining binding of 98% (binding; 1 µM).
For `CCCCN(CCCC)C(=O)CN1C[C@@H](c2cc(OC)c3c(c2)OCO3)[C@H](C(=O)O)[C@H]1CC(C)(C)CCC`, the remaining binding was 95% (cell-free assay; competition with immobilised ligand; 1 µM).
`Cc1cnc(Nc2ccc(C(=O)N3CCC(N4CCCC4)CC3)cc2)nc1-c1cc2ccccc2s1` gave a remaining binding of 84% (binding; competition with immobilised ligand; 1 µM).
`CN(C)c1nccc(-c2cnn3ncccc23)n1` has a remaining binding of 81% (binding; 1 µM).
With `COc1cnc(Nc2cccc(S(N)(=O)=O)c2)nc1N1CCN(c2ccccc2)C(=O)C1` the remaining binding was 100% (binding; competition with immobilised ligand; 1 µM).
`COc1ccc2c(O[C@@H]3C[C@H]4C(=O)N[C@]5(C(=O)O)CC5/C=C\CCCCC[C@H](NC(=O)OC5CCCC5)C(=O)N4C3)cc(-c3csc(NC(=O)C(C)C)n3)nc2c1C` (stereo partly shown) gave a remaining binding of 100% (cell-free assay; competition with immobilised ligand; 1 µM).
`N[C@@H]1CCN(c2nccc(-c3cnn4ncccc34)n2)C1` has a remaining binding of 100% (binding; 1 µM).
